Source: ChEMBL document CHEMBL3232882, “N-Acyl-phosphoramidates as potential novel form of gemcitabine prodrugs” (Bioorg Med Chem, 2014)

What was measured:
[1] = molecular target: T1, Adenosine 5'-monophosphoramidase HINT1 (Homo sapiens, UniProt P49773); assay: Drug metabolism in human K562 cell lysate assessed as HINT-1-mediated gemcitabine formation at 1 mM after 22 hrs by RP-HPLC analysis relative to control; type: ADME, cell-based; conditions: k562, 22 h, 1000 µM
Summary of the method: (§1)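 K562 lysate from confluent cells, scraped and sonicated in PBS with protease inhibitors. Substrate 1 mM in 20 mM Na-HEPES pH 7.2, 0.5 mM MgCl2, with lysate protein, 22 h at 37 °C. Quenched on ice, heat-denatured, centrifuged. Supernatant analysed by C18 RP-HPLC (0–8% acetonitrile in 0.1 M TEAB pH 7.4, 20 min) at 260 nm. Peaks integrated; products identified by co-injection; mean ± SE, at least duplicate.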

[2] = molecular target: T2, Adenosine 5'-monophosphoramidase HINT1 (Oryctolagus cuniculus, UniProt P80912); assay: Drug metabolism assessed as recombinant rabbit HINT1-mediated hydrolysis of NH2-pdFdC to pdFdC per ug protein at 0.2 mM by RP-HPLC analysis; type: ADME; conditions: 200 µM
Summary of the method: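 Recombinant Hint-1 expressed in E. coli BL21 from pSGA02-HINT, purified by AMP-agarose affinity; hydrolysis of NH2-pdFdC to pdFdC at 0.2 mM substrate, activity expressed per µg protein; products followed by RP-HPLC on C18 column with acetonitrile gradient in 0.1 M triethylammonium bicarbonate, pH 7.4, peak areas integrated.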

[3] = molecular target: T1, Adenosine 5'-monophosphoramidase HINT1; assay: Drug metabolism in human K562 cell lysate assessed as HINT-1-mediated gemcitabine 5'-monophosphate formation at 1 mM after 22 hrs by RP-HPLC analysis relative to control; type: ADME, cell-based; conditions: k562, 22 h, 1000 µM; summary of the method: as §1
[4] = molecular target: T2, Adenosine 5'-monophosphoramidase HINT1; assay: Drug metabolism assessed as recombinant rabbit HINT1-mediated hydrolysis of NH2-pdFdC to pdFdC per ug protein at 1 mM by RP-HPLC analysis; type: ADME; conditions: 1000 µM
[5] = molecular target: T1, Adenosine 5'-monophosphoramidase HINT1; assay: Drug metabolism in human K562 cell lysate assessed as HINT-1-mediated compound formation by measuring retention time at 1 mM after 22 hrs by RP-HPLC analysis relative to control; type: ADME, cell-based; conditions: k562, 22 h, 1000 µM; summary of the method: as §1
CFPAC-1 [6] = assay: Cytotoxicity against human CFPAC-1 cells assessed as reduction of cell survival after 96 hrs by MTT assay; type: functional, cell-based; conditions: CFPAC-1, 96 h
Summary of the method: (§2)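 HeLa seeded at 7×10^3 and CFPAC at 10^4 per well in RPMI 1640 with 10% FCS under 5% CO2. After 24 h, exposure to compounds (aqueous 100 mM stock; final 1 mM to 1×10^-6 mM) for 72 or 96 h. MTT 2 h, formazan dissolved in 20% SDS/50% DMF pH 4.7, A570/650. Untreated cells = 100%; IC50 from dose-response curves, 2 independent experiments in triplicate.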

[7] = molecular target: T1, Adenosine 5'-monophosphoramidase HINT1; assay: Drug level in human K562 cell lysate treated with 1 mM gemcitabine 5'-phosphoramidate assessed as HINT-1-mediated compound formation after 22 hrs by RP-HPLC analysis relative to control; type: ADME, cell-based; conditions: k562, 22 h; summary of the method: as §1
CFPAC-1 [8] = assay: Cytotoxicity against human CFPAC-1 cells assessed as reduction of cell survival after 72 hrs by MTT assay; type: functional, cell-based; conditions: CFPAC-1, 72 h; summary of the method: as §2
K562 = assay: Cytotoxicity against human K562 cells assessed as reduction of cell survival after 48 hrs by MTT assay; type: functional, cell-based; conditions: K562, 48 h
Summary of the method: (§3)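 HUVEC (from fresh umbilical cords, gelatin-coated dishes, RPMI 1640 with 20% FBS, heparin, ECGF) and K562 (RPMI 1640, 10% FCS) were seeded at 7×10^3 per well. After 24 h, exposure for 48 h to compounds from 100 mM aqueous stock, final 1 mM down to 1×10^-6 mM. MTT read at 570/650 nm; untreated = 100%; IC50 from dose-response curves, mean of 2 experiments in triplicate.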

HeLa [9] = assay: Cytotoxicity against human HeLa cells assessed as reduction of cell survival after 72 hrs by MTT assay; type: functional, cell-based; summary of the method: as §2
HeLa [10] = assay: Cytotoxicity against human HeLa cells assessed as reduction of cell survival after 96 hrs by MTT assay; type: functional, cell-based; summary of the method: as §2
HUVEC = assay: Cytotoxicity against HUVEC assessed as cell after 48 hrs by MTT assay; type: cell-based; conditions: Homo sapiens; summary of the method: as §3
[11] = molecular target: T1, Adenosine 5'-monophosphoramidase HINT1; assay: Drug metabolism in human K562 cell lysate assessed as HINT-1-mediated compound dephosphorylation at 1 mM after 22 hrs by RP-HPLC analysis relative to control; type: ADME, cell-based; conditions: k562, 22 h, 1000 µM; summary of the method: as §1

T1 sequence (P49773 whole entry): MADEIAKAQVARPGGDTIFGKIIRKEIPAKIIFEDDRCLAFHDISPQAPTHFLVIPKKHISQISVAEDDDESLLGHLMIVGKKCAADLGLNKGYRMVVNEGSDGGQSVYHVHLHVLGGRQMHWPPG
T2 sequence (P80912 whole entry): as the sequence (P49773 whole entry) above, with R37Q, V65A, D69A, N91K, H122N counted along it

Nc1ccn([C@@H]2O[C@H](COP(N)(=O)O)[C@@H](O)C2(F)F)c(=O)n1
Drug metabolism [1]: metabolite_detected
Drug metabolism [2]: 0.88 nmol/min/µg
Drug metabolism [3]: metabolite_detected
Drug metabolism [4]: 1.88 nmol/min/µg
Retention_time [5]: 10.6 min

Nc1ccn([C@@H]2O[C@H](CO)[C@@H](O)C2(F)F)c(=O)n1 [GEMCITABINE]
IC50 (CFPAC-1 [6]): 350 nM
Drug metabolism [7]: metabolite_detected
IC50 (CFPAC-1 [8]): 470 nM
IC50 (K562): 50 nM
IC50 (HeLa [9]): 10000 nM
Retention_time [5]: 11.8 min
IC50 (HeLa [10]): 900 nM
IC50 (HUVEC): 3 nM

Nc1ccn([C@@H]2O[C@H](COP(=O)(O)O)[C@@H](O)C2(F)F)c(=O)n1
Drug metabolism [7]: metabolite_detected
Drug metabolism [11]: metabolite_detected
Retention_time [5]: 11.1 min
